The EC50 is the concentration that produces a half-maximal response.

The text below walks through data of ChEMBL document CHEMBL1135242, “Tricyclic isoxazoles are novel inhibitors of the multidrug resistance protein (MRP1)” (Bioorg Med Chem Lett, 2002).

Assay [1] in a line: Selectivity ratio of average EC50 values was calculated in HL60/ADR cell line and HL60/Vinc cell line. The class given is functional, HL-60. Put shortly:
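Resistance reversal in MRP1-overexpressing HL60/Adr and P-gp-overexpressing HL60/Vinc cells. Modulator EC50 is the concentration-dependent enhancement of the antiproliferative response to an IC20 concentration of doxorubicin. Cell number is read by alamarBlue reduction. Ratio is the average EC50 in HL60/Vinc divided by the average EC50 in HL60/Adr.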

The subject of assay [2] is HeLa. Nature of the assay: Competitive inhibition of [3H]LTC4 uptake by MRP1 expressing HeLa-T5 cell membranes. The class given is functional, Homo sapiens.
Assay [3] deals with MRP1 (ABCC1, Homo sapiens). Nature of the assay: In vitro for its inhibitory activity against MRP1-transfected HeLa-T5 cell line in the presence of doxorubicin.

Molecules are shown by their SMILES.

Consider `COc1cc(N(C)C(=O)Cc2cccc(-n3c(=O)c4c(C)onc4c4c(Cl)cccc43)c2)cc(OC)c1OC`, for which the Ratio in assay [1] was 4. In assay [2], this molecule yielded an EC50 of 4200 nM.

On to `Cc1ccc(NC(=O)Cc2cccc(-n3c(=O)c4c(C)onc4c4c(Cl)cccc43)c2)cc1`, for which the EC50 in assay [3] is 3700 nM. Same read-out and setting: for `Cc1onc2c1c(=O)n(-c1cccc(CC(=O)Nc3ccc(C#N)cc3)c1)c1cccc(Cl)c21` the value was 4900 nM. In turn, `COc1cc(NC(=O)Cc2cccc(-n3c(=O)c4c(C)onc4c4c(Cl)cccc43)c2)cc(OC)c1OC` yielded an EC50 in assay [2] of 1800 nM. For `Cc1onc2c1c(=O)n(-c1cccc(CC(=O)Nc3ccc(C(F)(F)F)cc3)c1)c1cccc(Cl)c21`, the EC50 in assay [3] is greater than 10000 nM.

`COc1cc(NC(=O)Cc2cccc(-n3c(=O)c4c(C)onc4c4c(Cl)cccc43)c2)cc(OC)c1O`: the EC50 in assay [3] was 1300 nM; in assay [2] it was 1700 nM. In assay [1], the Ratio was 14. In the case of `Cc1onc2c1c(=O)n(-c1cccc(CC(=O)Nc3ccccc3)c1)c1cccc(Cl)c21`, in assay [3], the EC50 came out at 2300 nM. Turning to `COc1cc(OCCc2cccc(-n3c(=O)c4c(C)onc4c4c(Cl)cccc43)c2)cc(OC)c1OC`, in assay [1], the Ratio is listed as 14. The same molecule gave an EC50 in assay [2] of 4400 nM. Turning to `COc1cc(C(=O)NCc2cccc(-n3c(=O)c4c(C)onc4c4c(Cl)cccc43)c2)cc(OC)c1OC`, the EC50 in assay [3] turned out to be 1130 nM.
